Columns and labels:
CDK7 = CDK7 (Homo sapiens, UniProt P50613); test: CDK7-target occupancy assay; assay type: in vivo
Procedure, shortened: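 Skin biopsies were taken at baseline (≤14 days pre-dose) and 6–8 h postdose on days 1 and 15; PBMCs predose day 1 and 8 h postdose days 1 and 15. Lysates were labelled with a biotinylated probe. Anti-cyclin H captured CDK7/cyclin H on MSD plates. Unbound CDK7 was read with SULFO-TAG streptavidin, total with anti-CDK7 mAb. Skin occupancy was baseline-normalised unbound/total; PBMC occupancy was unbound versus day-1 predose.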

[1] = test system: patients with advanced solid tumors; test: Phase I dose-escalation safety: adverse events; assay type: in vivo, human

Sequence of CDK7 (P50613 2-346 limits assumed): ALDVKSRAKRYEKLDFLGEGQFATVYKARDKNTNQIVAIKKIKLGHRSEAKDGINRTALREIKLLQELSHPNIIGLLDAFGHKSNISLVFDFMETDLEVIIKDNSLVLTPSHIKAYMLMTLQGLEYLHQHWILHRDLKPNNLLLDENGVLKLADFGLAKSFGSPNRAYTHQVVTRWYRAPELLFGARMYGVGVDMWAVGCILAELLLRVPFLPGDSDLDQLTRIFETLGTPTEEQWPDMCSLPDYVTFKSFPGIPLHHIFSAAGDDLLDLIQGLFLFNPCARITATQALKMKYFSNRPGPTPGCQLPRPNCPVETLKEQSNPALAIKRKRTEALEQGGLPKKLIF
Sequence of CDK7 (P51946 whole entry partner): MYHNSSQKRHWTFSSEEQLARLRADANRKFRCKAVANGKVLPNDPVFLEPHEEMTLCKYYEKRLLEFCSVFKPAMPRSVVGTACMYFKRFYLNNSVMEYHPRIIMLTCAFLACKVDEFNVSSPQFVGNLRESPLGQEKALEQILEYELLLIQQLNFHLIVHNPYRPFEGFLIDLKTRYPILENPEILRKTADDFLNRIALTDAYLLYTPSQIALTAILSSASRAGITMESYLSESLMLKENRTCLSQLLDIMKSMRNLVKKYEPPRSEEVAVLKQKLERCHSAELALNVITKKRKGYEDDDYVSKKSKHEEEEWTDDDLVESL
Sequence of CDK7 (P51948 whole entry partner): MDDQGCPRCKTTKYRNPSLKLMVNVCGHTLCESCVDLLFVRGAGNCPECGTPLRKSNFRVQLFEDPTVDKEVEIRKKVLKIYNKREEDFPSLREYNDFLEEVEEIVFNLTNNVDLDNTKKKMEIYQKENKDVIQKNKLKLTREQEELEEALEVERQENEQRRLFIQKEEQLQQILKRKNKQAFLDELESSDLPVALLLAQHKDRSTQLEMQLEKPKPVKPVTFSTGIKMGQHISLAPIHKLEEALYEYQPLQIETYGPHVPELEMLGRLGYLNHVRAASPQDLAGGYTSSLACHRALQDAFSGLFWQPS

Cc1cc(NC2CCN(C(=O)OC3CCN(C(=O)/C=C/CN(C)C)C3)CC2)n2ncc(C(C)C)c2n1 (centres unmarked) [LY3405105]
Dose at which near maximal CDK7-target occupancy was achieved (CDK7; QD, steady state on day 15): ≥ 15 mg
CDK7-target occupancy observed (CDK7; highest observed in the trial): up to 90%
Steady-state AUC above which maximum skin target occupancy occurred (CDK7; part A1, skin, day 15, corresponds to doses at 15 mg QD): approximately 500 ng h/mL
CDK7-target occupancy (near maximal) (CDK7; skin and peripheral blood, day 15, ≥15 mg QD): 75%
CDK7 target occupancy (CDK7; ≥15 mg once daily): > 75%
Patients with ≥1 SAE related to study treatment ([1]; QD (N = 43), Any grade): 7 (16) n (%)
Patients with ≥1 TRAE ([1]; QD (N = 43), Any grade): 29 (67) n (%)
SAE related to study treatment: Abdominal pain ([1]; QD (N = 43), Any grade): 1 (2) n (%)
SAE related to study treatment: Acute kidney injury ([1]; QD (N = 43), Any grade): 1 (2) n (%)
SAE related to study treatment: Alanine aminotransferase increase ([1]; QD (N = 43), Any grade): 1 (2) n (%)
SAE related to study treatment: Diarrhea ([1]; QD (N = 43), Any grade): 2 (5) n (%)
SAE related to study treatment: Dyspnea ([1]; QD (N = 43), Any grade): 1 (2) n (%)
SAE related to study treatment: Hypotension ([1]; QD (N = 43), Any grade): 1 (2) n (%)
SAE related to study treatment: Mucosal inflammation ([1]; QD (N = 43), Any grade): 1 (2) n (%)
SAE related to study treatment: Nausea ([1]; QD (N = 43), Any grade): 1 (2) n (%)
SAE related to study treatment: Ophthalmic herpes zoster ([1]; QD (N = 43), Any grade): 1 (2) n (%)
SAE related to study treatment: Platelet count decrease ([1]; QD (N = 43), Any grade): 1 (2) n (%)
TRAE: Abdominal pain ([1]; QD (N = 43), Any grade): 6 (14) n (%)
TRAE: Anemia ([1]; QD (N = 43), Any grade): 5 (12) n (%)
TRAE: Asthenia ([1]; QD (N = 43), Any grade): 2 (5) n (%)
TRAE: Diarrhea ([1]; QD (N = 43), Any grade): 18 (42) n (%)
TRAE: Fatigue ([1]; QD (N = 43), Any grade): 8 (19) n (%)
TRAE: Nausea ([1]; QD (N = 43), Any grade): 9 (21) n (%)
TRAE: Platelet count decrease ([1]; QD (N = 43), Any grade): 6 (14) n (%)
TRAE: Vomiting ([1]; QD (N = 43), Any grade): 8 (19) n (%)
Patients with ≥1 SAE related to study treatment ([1]; QD (N = 43), ≥Grade 3): 6 (14) n (%)
Patients with ≥1 TRAE ([1]; QD (N = 43), ≥Grade 3): 10 (23) n (%)
SAE related to study treatment: Abdominal pain ([1]; QD (N = 43), ≥Grade 3): 0 n (%)
SAE related to study treatment: Acute kidney injury ([1]; QD (N = 43), ≥Grade 3): 1 (2) n (%)
SAE related to study treatment: Alanine aminotransferase increase ([1]; QD (N = 43), ≥Grade 3): 1 (2) n (%)
SAE related to study treatment: Diarrhea ([1]; QD (N = 43), ≥Grade 3): 2 (5) n (%)
SAE related to study treatment: Dyspnea ([1]; QD (N = 43), ≥Grade 3): 1 (2) n (%)
SAE related to study treatment: Hypotension ([1]; QD (N = 43), ≥Grade 3): 0 n (%)
SAE related to study treatment: Mucosal inflammation ([1]; QD (N = 43), ≥Grade 3): 1 (2) n (%)
SAE related to study treatment: Nausea ([1]; QD (N = 43), ≥Grade 3): 1 (2) n (%)
SAE related to study treatment: Ophthalmic herpes zoster ([1]; QD (N = 43), ≥Grade 3): 1 (2) n (%)
SAE related to study treatment: Platelet count decrease ([1]; QD (N = 43), ≥Grade 3): 1 (2) n (%)
TRAE: Abdominal pain ([1]; QD (N = 43), ≥Grade 3): 0 n (%)
TRAE: Anemia ([1]; QD (N = 43), ≥Grade 3): 2 (5) n (%)
TRAE: Asthenia ([1]; QD (N = 43), ≥Grade 3): 0 n (%)
TRAE: Diarrhea ([1]; QD (N = 43), ≥Grade 3): 2 (5) n (%)
TRAE: Fatigue ([1]; QD (N = 43), ≥Grade 3): 1 (2) n (%)
TRAE: Nausea ([1]; QD (N = 43), ≥Grade 3): 1 (2) n (%)
TRAE: Platelet count decrease ([1]; QD (N = 43), ≥Grade 3): 3 (7) n (%)
TRAE: Vomiting ([1]; QD (N = 43), ≥Grade 3): 0 n (%)
Maximum tolerated dose (MTD) ([1]; QD, oral monotherapy, patients): 20 mg
Recommended phase II dose (RP2D) ([1]; QD, oral monotherapy, patients): 20 mg
Patients with ≥1 SAE related to study treatment ([1]; TIW (N = 11), Any grade): 0 n (%)
Patients with ≥1 TRAE ([1]; TIW (N = 11), Any grade): 6 (55) n (%)
SAE related to study treatment: Abdominal pain ([1]; TIW (N = 11), Any grade): 0 n (%)
SAE related to study treatment: Acute kidney injury ([1]; TIW (N = 11), Any grade): 0 n (%)
SAE related to study treatment: Alanine aminotransferase increase ([1]; TIW (N = 11), Any grade): 0 n (%)
SAE related to study treatment: Diarrhea ([1]; TIW (N = 11), Any grade): 0 n (%)
SAE related to study treatment: Dyspnea ([1]; TIW (N = 11), Any grade): 0 n (%)
SAE related to study treatment: Hypotension ([1]; TIW (N = 11), Any grade): 0 n (%)
SAE related to study treatment: Mucosal inflammation ([1]; TIW (N = 11), Any grade): 0 n (%)
SAE related to study treatment: Nausea ([1]; TIW (N = 11), Any grade): 0 n (%)
SAE related to study treatment: Ophthalmic herpes zoster ([1]; TIW (N = 11), Any grade): 0 n (%)
SAE related to study treatment: Platelet count decrease ([1]; TIW (N = 11), Any grade): 0 n (%)
TRAE: Abdominal pain ([1]; TIW (N = 11), Any grade): 0 n (%)
TRAE: Anemia ([1]; TIW (N = 11), Any grade): 1 (9) n (%)
TRAE: Asthenia ([1]; TIW (N = 11), Any grade): 4 (36) n (%)
TRAE: Diarrhea ([1]; TIW (N = 11), Any grade): 0 n (%)
TRAE: Fatigue ([1]; TIW (N = 11), Any grade): 0 n (%)
TRAE: Nausea ([1]; TIW (N = 11), Any grade): 1 (9) n (%)
TRAE: Platelet count decrease ([1]; TIW (N = 11), Any grade): 0 n (%)
TRAE: Vomiting ([1]; TIW (N = 11), Any grade): 0 n (%)
Patients with ≥1 SAE related to study treatment ([1]; TIW (N = 11), ≥Grade 3): 0 n (%)
